Measured values reported in ChEMBL document CHEMBL4190344, “Synthesis of substituted phenanthrene-9-benzimidazole conjugates: Cytotoxicity evaluation and apoptosis inducing studies” (Eur J Med Chem, 2017).
Calls of active or inactive are those of the source. The rule behind the calls is not given here.

Experiments:
PC-3 [1] = assay: Cell cycle arrest in human PC3 cells assessed as accumulation at S phase at 2.5 uM incubated for 24 hrs by propidium iodide staining based flow cytometry (reference value: 13.92%); type: functional
PC-3 [2] = assay: Induction of apoptosis in human PC3 cells assessed as viable cells level at 10 uM incubated for 24 hrs by annexin V-FITC/propidium iodide dual staining based flow cytometry (reference value: 76.73%); type: functional
How it was run: (§1)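 PC-3 cells were grown 24 h, then treated 24 h at 2.5, 5.0 or 10 µM. Cells were trypsinised, washed twice in ice-cold PBS and stained in binding buffer with Annexin V-FITC followed by propidium iodide at room temperature in the dark. 10,000 cells per sample were run on a flow cytometer, with quadrants scored as live, early apoptotic, late apoptotic or necrotic.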

PC-3 [3] = assay: Induction of apoptosis in human PC3 cells assessed as early apoptotic cells level at 5 uM incubated for 24 hrs by annexin V-FITC/propidium iodide dual staining based flow cytometry (reference value: 11.76%); type: functional; how it was run: as §1
PC-3 [4] = assay: Induction of apoptosis in human PC3 cells assessed as necrotic cells level at 10 uM incubated for 24 hrs by annexin V-FITC/propidium iodide dual staining based flow cytometry (reference value: 0.59%); type: functional; how it was run: as §1
PC-3 [5] = assay: Cell cycle arrest in human PC3 cells assessed as accumulation at subG1 phase at 2.5 uM incubated for 24 hrs by propidium iodide staining based flow cytometry (reference value: 1.71%); type: functional
PC-3 [6] = assay: Cell cycle arrest in human PC3 cells assessed as accumulation at G0/G1 phase at 5 uM incubated for 24 hrs by propidium iodide staining based flow cytometry (reference value: 56.67%); type: functional
PC-3 [7] = assay: Induction of apoptosis in human PC3 cells assessed as late apoptotic cells level at 5 uM incubated for 24 hrs by annexin V-FITC/propidium iodide dual staining based flow cytometry (reference value: 10.92%); type: functional; how it was run: as §1
PC-3 [8] = assay: Cell cycle arrest in human PC3 cells assessed as accumulation at G2/M phase at 10 uM incubated for 24 hrs by propidium iodide staining based flow cytometry (reference value: […])
PC-3 [9] = assay: Induction of mitochondrial membrane potential loss in human PC3 cells assessed as JC1 aggregate level at 2.5 uM incubated for 24 hrs by JC1 staining based flow cytometry (reference value: 76.94%); type: functional
PC-3 [10] = assay: Induction of apoptosis in human PC3 cells assessed as viable cells level at 2.5 uM incubated for 24 hrs by annexin V-FITC/propidium iodide dual staining based flow cytometry (reference value: 76.73%); type: functional; how it was run: as §1
PC-3 [11] = assay: Cell cycle arrest in human PC3 cells assessed as accumulation at subG1 phase at 2.10 uM incubated for 24 hrs by propidium iodide staining based flow cytometry (reference value: 1.71%); type: functional
HCT-15 = assay: Cytotoxicity in human HCT15 cells incubated for 48 hrs by MTT assay; type: functional, cell-based; conditions: HCT-15, 48 h
How it was run: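 Cells (1 × 10^4/well) were seeded in medium with 10% FBS and left 24 h at 37 °C. Compound diluted in medium was then added, alongside a vehicle control, for 48 h. MTT (5 mg/mL stock) was added for 4 h, formazan dissolved in DMSO and absorbance read at 570 nm. IC50 taken as the concentration giving 50% inhibition.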

PC-3 [12] = assay: Induction of apoptosis in human PC3 cells assessed as necrotic cells level at 5 uM incubated for 24 hrs by annexin V-FITC/propidium iodide dual staining based flow cytometry (reference value: 0.59%); type: functional; how it was run: as §1
PC-3 [13] = assay: Induction of cell death in human PC3 cells assessed as induction of cell shrinkage at 10 uM incubated for 48 hrs by acridine orange and ethidium bromide staining based fluorescence microscopy; type: functional
How it was run: (§2)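 PC-3 cells (1 × 10^6 cells/mL) were treated with compound and kept 48 h at 37 °C, 5% CO2. Acridine orange and ethidium bromide (10 µg/mL) were added in equal volumes. After 10 min, cells were imaged by fluorescence microscopy (ex 488/em 550 nm, 200×).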

PC-3 [14] = assay: Cell cycle arrest in human PC3 cells assessed as accumulation at S phase at 5 uM incubated for 24 hrs by propidium iodide staining based flow cytometry (reference value: 13.92%); type: functional
PC-3 [15] = assay: Induction of mitochondrial membrane potential loss in human PC3 cells assessed as JC1 monomer level at 2.5 uM incubated for 24 hrs by JC1 staining based flow cytometry (reference value: 22.8%); type: functional
PC-3 [16] = assay: Induction of mitochondrial membrane potential loss in human PC3 cells assessed as JC1 aggregate level at 5 uM incubated for 24 hrs by JC1 staining based flow cytometry (reference value: 76.94%); type: functional
PC-3 [17] = assay: Induction of apoptosis in human PC3 cells assessed as induction of horse-shoe shaped nuclei formation at 2.5 to 10 uM incubated for 48 hrs by DAPI staining based fluorescence microscopy; type: functional, cell-based
How it was run: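 Compound-treated PC-3 cells were PBS-washed, permeabilised with 0.1% Tween 20 for 10 min and stained with 1 µM DAPI. Nuclear morphology was viewed by fluorescence microscopy at ex 359/em 461 nm, 200×.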

Calf thymus DNA = assay: Binding affinity to calf thymus DNA assessed as increase in relative viscosity of DNA-compound complex at 5 uM by viscometry; type: nucleic-acid assay; conditions: Bos taurus
How it was run: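 Viscosity titration of test compound (5 µM) into CT-DNA (50 µM) in 100 mM Tris-HCl pH 7.0. Rolling-ball viscometer, ball fall time read at angles of 20° to 70°, Peltier-held temperature, viscosity calculated at 25 °C.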

PC-3 [18] = assay: Induction of apoptosis in human PC3 cells incubated for 24 hrs by annexin V-FITC/propidium iodide dual staining based flow cytometry; type: functional, cell-based; how it was run: as §1
PC-3 [19] = assay: Induction of cell death in human PC3 cells assessed as induction of membrane blebbing at 10 uM incubated for 48 hrs by acridine orange and ethidium bromide staining based fluorescence microscopy; type: functional; how it was run: as §2
PC-3 [20] = assay: Cell cycle arrest in human PC3 cells assessed as accumulation at S phase at 2.10 uM incubated for 24 hrs by propidium iodide staining based flow cytometry (reference value: 13.92%); type: functional
PC-3 [21] = assay: Cell cycle arrest in human PC3 cells assessed as accumulation at G2/M phase at 2.5 uM incubated for 24 hrs by propidium iodide staining based flow cytometry (reference value: 25.96%); type: functional

## COc1ccc2cc(-c3nc4ccc(F)cc4[nH]3)c3cc(OC)c(OC)cc3c2c1
PC-3 [1]
  Activity: 11.3%
PC-3 [2]
  Activity: 27.68%
PC-3 [3]
  Activity: 33.41%
PC-3 [4]
  Activity: 0.36%
PC-3 [5]
  Activity: 3.08%
PC-3 [6]
  Activity: 49.29%
PC-3 [7]
  Activity: 34.03%
PC-3 [8]
  Activity: 44.16%
PC-3 [9]
  Activity: 66.43%
PC-3 [10]
  Activity: 38.69%
PC-3 [11]
  Activity: 5.01%
HCT-15
  IC50: > 20 µM
PC-3 [12]
  Activity: 0.44%
PC-3 [13]
  Activity: Active
PC-3 [14]
  Activity: 14.21%
PC-3 [15]
  Activity: 33.35%
PC-3 [16]
  Activity: 32.38%
PC-3 [17]
  Activity: Active
Calf thymus DNA
  Activity: Active
PC-3 [18]
  Activity: Dose-dependent effect
PC-3 [19]
  Activity: Active
PC-3 [20]
  Activity: 11.76%
PC-3 [21]
  Activity: 27.8%
